Reference: ChEMBL document CHEMBL1141374 (J Med Chem, 2007)
Each block holds one compound with its values, some of them ahead of it.

Key:
[1] = Cytotoxicity against P-glycoprotein-overexpressing KB-V1 cell line; format: cell-based; conditions: Homo sapiens
How it was run: (§1)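 Log-phase cells were diluted to 20 000–30 000 cells/mL, seeded, and left to attach overnight. They were then exposed to compounds at 10^–5–10^–12 M for 72 h at 37 °C in 5% CO2. Viable cells were measured by MTT, with absorbance read at 595 nm. Each compound ran in triplicate in at least three independent assays. IC50 came from nonlinear regression, and average values were reported.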

[2] = molecular target: Tubulin; experiment: Inhibition of tubulin polymerization; format: protein-complex assay, Homo sapiens
How it was run: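 Kit-based assay run per the manufacturer's instructions. Tubulin (>99% pure, 3 mg/mL) in G-PEM buffer, in a prewarmed plate with compound at 0.03–30 μM. OD340 nm read every 60 s at 37 °C for 1 h.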

[3] = system: CCRF-CEM; experiment: Growth inhibition in CCRF-CEM cells; format: functional; conditions: Homo sapiens
[4] = system: HL-60; experiment: Growth inhibition in HL60 cells; format: functional; conditions: Homo sapiens
[5] = system: K562; experiment: Growth inhibition in K562 cells; format: functional; conditions: Homo sapiens
[6] = system: A549; experiment: Growth inhibition in A549 cells; format: functional; conditions: Homo sapiens
[7] = system: EKVX; experiment: Growth inhibition in EKVX cells; format: functional; conditions: Homo sapiens
[8] = system: HOP-62; experiment: Growth inhibition in HOP62 cells; format: functional; conditions: Homo sapiens
[9] = system: HOP-92; experiment: Growth inhibition in HOP92 cells; format: functional; conditions: Homo sapiens
[10] = system: NCI-H226; experiment: Growth inhibition in NCI-H226 cells; format: functional; conditions: Homo sapiens
[11] = system: NCI-H23; experiment: Growth inhibition in NCI-H23 cells; format: functional; conditions: Homo sapiens
[12] = system: NCI-H322M; experiment: Growth inhibition in NCI-H322M cells; format: functional; conditions: Homo sapiens
[13] = system: NCI-H460; experiment: Growth inhibition in NCI-H460 cells; format: functional; conditions: Homo sapiens
[14] = system: NCI-H522; experiment: Growth inhibition in NCI-H522 cells; format: functional; conditions: Homo sapiens
[15] = system: COLO 205; experiment: Growth inhibition in COLO205 cells; format: functional; conditions: Homo sapiens
[16] = system: HCC 2998; experiment: Growth inhibition in HCC2998 cells; format: functional; conditions: Homo sapiens
[17] = Growth inhibition in HCC116 cells; format: functional; conditions: Homo sapiens
[18] = Growth inhibition in HCC15 cells; format: functional; conditions: Homo sapiens
[19] = system: HT-29; experiment: Growth inhibition in HT29 cells; format: functional; conditions: Homo sapiens
[20] = system: KM12; experiment: Growth inhibition in KM12 cells; format: functional; conditions: Homo sapiens
[21] = system: SW-620; experiment: Growth inhibition in SW620 cells; format: functional; conditions: Homo sapiens
[22] = system: SF-268; experiment: Growth inhibition in SF268 cells; format: functional; conditions: Homo sapiens
[23] = system: SF-295; experiment: Growth inhibition in SF295 cells; format: functional; conditions: Homo sapiens
[24] = system: SF-539; experiment: Growth inhibition in SF539 cells; format: functional; conditions: Homo sapiens
[25] = system: SNB-19; experiment: Growth inhibition in SNB19 cells; format: functional; conditions: Homo sapiens
[26] = system: SNB-75; experiment: Growth inhibition in SNB75 cells; format: functional; conditions: Homo sapiens
[27] = system: U-251; experiment: Growth inhibition in U251cells; format: functional; conditions: Homo sapiens
[28] = system: LOX IMVI; experiment: Growth inhibition in LOX IMVI cells; format: functional; conditions: Homo sapiens
[29] = system: M14; experiment: Growth inhibition in M14 cells; format: functional; conditions: Homo sapiens
[30] = system: SK-MEL-5; experiment: Growth inhibition in SK-MEL-5 cells; format: functional; conditions: Homo sapiens
[31] = system: UACC-257; experiment: Growth inhibition in UACC257 cells; format: functional; conditions: Homo sapiens
[32] = system: UACC-62; experiment: Growth inhibition in UACC62 cells; format: functional; conditions: Homo sapiens
[33] = system: IGROV-1; experiment: Growth inhibition in IGROV1 cells; format: functional; conditions: Homo sapiens
[34] = system: OVCAR-3; experiment: Growth inhibition in OVCAR-3 cells; format: functional; conditions: Homo sapiens
[35] = system: OVCAR-4; experiment: Growth inhibition in OVCAR4 cells; format: functional; conditions: Homo sapiens
[36] = system: OVCAR-5; experiment: Growth inhibition in OVCAR5 cells; format: functional; conditions: Homo sapiens
[37] = system: OVCAR-8; experiment: Growth inhibition in OVCAR8 cells; format: functional; conditions: Homo sapiens
[38] = system: SK-OV-3; experiment: Growth inhibition in SKOV3 cells; format: functional; conditions: Homo sapiens
[39] = system: RXF 393; experiment: Growth inhibition in RXF393 cells; format: functional; conditions: Homo sapiens
[40] = system: SN12C; experiment: Growth inhibition in SN12C cells; format: functional; conditions: Homo sapiens
[41] = system: 786-0; experiment: Growth inhibition in 786-0 cells; format: functional; conditions: Homo sapiens
[42] = system: A498; experiment: Growth inhibition in A498 cells; format: functional; conditions: Homo sapiens
[43] = system: ACHN; experiment: Growth inhibition in ACHN cells; format: functional; conditions: Homo sapiens
[44] = system: CAKI-1; experiment: Growth inhibition in CAK1-1 cells; format: functional; conditions: Homo sapiens
[45] = system: TK-10; experiment: Growth inhibition in TK10 cells; format: functional; conditions: Homo sapiens
[46] = system: UO-31; experiment: Growth inhibition in UO31 cells; format: functional; conditions: Homo sapiens
[47] = system: PC-3; experiment: Growth inhibition in PC3 cells; format: functional; conditions: Homo sapiens
[48] = system: DU-145; experiment: Growth inhibition in DU145 cells; format: functional; conditions: Homo sapiens
[49] = system: MCF7; experiment: Growth inhibition in MCF7 cells; format: functional; conditions: Homo sapiens
[50] = system: NCI/ADR-RES; experiment: Growth inhibition in NCI/ADR-RES cells; format: functional; conditions: Homo sapiens
[51] = Growth inhibition in MDA-MB-231/ATCC cells; format: functional; conditions: Homo sapiens
[52] = Growth inhibition in HS 578T cells; format: functional; conditions: Homo sapiens
[53] = system: MDA-MB-435; experiment: Growth inhibition in MDA-MB-435 cells; format: functional; conditions: Homo sapiens
[54] = system: BT-549; experiment: Growth inhibition in BT549 cells; format: functional; conditions: Homo sapiens
[55] = system: T47D; experiment: Growth inhibition in T47D cells; format: functional; conditions: Homo sapiens
[56] = system: HCT-116; experiment: Cytotoxicity against HCT116 cell line; format: cell-based; conditions: Homo sapiens; how it was run: as §1
[57] = system: ZR-75-1; experiment: Cytotoxicity against ZR-75-1 cell line; format: cell-based; conditions: Homo sapiens; how it was run: as §1
[58] = system: HeLa; experiment: Cytotoxicity against HeLa cell line; format: cell-based; conditions: Homo sapiens; how it was run: as §1
[59] = Cytotoxicity against KB-3-1 cell line; format: cell-based; conditions: Homo sapiens; how it was run: as §1

IC50 [2]: 4100 nM
GI50 [3]: 61.7 nM
GI50 [4]: 105 nM
GI50 [5]: 12.9 nM
GI50 [6]: 398 nM
GI50 [10]: 100000 nM
GI50 [11]: 6760 nM
GI50 [12]: 2630 nM
GI50 [13]: 178 nM
GI50 [14]: 57.5 nM
GI50 [15]: 87.1 nM
GI50 [16]: 85.1 nM
GI50 [19]: 30.9 nM
GI50 [21]: 75.9 nM
GI50 [27]: 151 nM
GI50 [30]: 69.2 nM
GI50 [34]: 34.7 nM
GI50 [35]: 20900 nM
GI50 [36]: 4270 nM
GI50 [37]: 2570 nM
GI50 [38]: 347 nM
GI50 [41]: 398 nM
GI50 [43]: 204 nM
GI50 [47]: 28.2 nM
GI50 [48]: 1860 nM
GI50 [49]: 275 nM
GI50 [53]: < 10 nM
GI50 [54]: 25100 nM
GI50 [55]: 47.9 nM
SMILES: COc1cc(-c2nncn2-c2ccc(N(C)C)cc2)cc(OC)c1OC
IC50 [1]: 323 nM
GI50 [7]: > 100000 nM
GI50 [8]: 275 nM
GI50 [9]: 389 nM
GI50 [17]: 60.3 nM
GI50 [18]: 60.3 nM
GI50 [20]: 26.3 nM
GI50 [22]: 34.7 nM
GI50 [23]: 37.1 nM
GI50 [24]: 324 nM
GI50 [25]: 204 nM
GI50 [26]: 107 nM
GI50 [28]: 219 nM
GI50 [29]: 50.1 nM
GI50 [31]: 100000 nM
GI50 [32]: 95.5 nM
GI50 [33]: 95.5 nM
GI50 [39]: 1620 nM
GI50 [40]: 724 nM
GI50 [42]: 490 nM
GI50 [44]: 135 nM
GI50 [45]: 1660 nM
GI50 [46]: 955 nM
GI50 [50]: 129 nM
GI50 [51]: 1020 nM
GI50 [52]: 417 nM
IC50 [56]: 91.5 nM
IC50 [57]: 308 nM
IC50 [58]: 29.6 nM
IC50 [59]: 119 nM

SMILES: COc1cc(-n2cnnc2-c2ccc3c(ccn3C)c2)cc(OC)c1OC
IC50 [1]: 32.1 nM
IC50 [2]: 5600 nM
IC50 [56]: 24.3 nM
IC50 [58]: 18 nM
IC50 [59]: 15 nM
